Bioassay records (PubChem BioAssay)
FLuc stim CS: affects firefly luciferase, flagging false hits in luciferase stimulation screens. activation factor at 10 µM. 200,000 tested, under 10 active. P08659. ATPlite luciferase biochemical, luminescence, 10 min; 0 = ATP-free wells, 1 = DMSO control;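 active = luciferase activation factor, scaled between plate controls, of at least 2 with compound at 10 µM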
Target sequence (P08659 whole entry, looked up): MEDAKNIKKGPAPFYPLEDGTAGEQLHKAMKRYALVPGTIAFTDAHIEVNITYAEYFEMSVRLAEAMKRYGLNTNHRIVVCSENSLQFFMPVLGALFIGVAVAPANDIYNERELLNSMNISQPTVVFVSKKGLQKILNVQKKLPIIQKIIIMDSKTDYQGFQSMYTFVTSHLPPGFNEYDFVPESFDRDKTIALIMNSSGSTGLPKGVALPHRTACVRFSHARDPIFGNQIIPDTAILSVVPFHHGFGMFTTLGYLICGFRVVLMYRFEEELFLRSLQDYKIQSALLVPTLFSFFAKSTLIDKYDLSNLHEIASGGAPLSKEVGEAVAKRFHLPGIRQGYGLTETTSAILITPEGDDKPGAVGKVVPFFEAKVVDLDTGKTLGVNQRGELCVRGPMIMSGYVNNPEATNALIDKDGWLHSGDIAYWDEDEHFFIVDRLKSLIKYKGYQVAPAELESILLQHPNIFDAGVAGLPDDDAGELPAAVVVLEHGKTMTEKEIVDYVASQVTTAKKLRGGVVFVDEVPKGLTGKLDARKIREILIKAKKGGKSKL
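Material: Luciferase/luciferin reagent mix | Doses: Test compounds dosed from 2 mM stocks in 100% DMSO | Timing: 10 min incubation after luciferase reagent addition, room temperature | Measured by: Luminescence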
NF-kB expr up: NF-kB expression increase, human neuronal cells | NF-kB reporter expression; active compounds read high | fold change at 12.5 µM | hit rate 1.6% among 190,000; in the data active = fold change above about 3.3
APP 5'UTR act: activates APP 5'UTR luciferase reporter | hit rate 1% among 190,000 | SH-SY5Y APP 5'UTR luciferase reporter, luminescence; zero percent = DMSO vehicle wells | activation, % at 2 µM | AID 1276;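 active = activation above a set limit, based on mean plus 3 SD of controls, cut at about 140% in these data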
STAT1 activator: activators of IFN-gamma induced STAT1 signaling | NIH 3T3 STAT1-luciferase reporter, luminescence; 100% = IFN-gamma alone, no compound | activation (% of control), % at 5.5 µM | hit rate 2.6% among 200,000 | AID 932;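 active = activation above the screen-wide mean activation plus 3 SD, cut at about 130% in these data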;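 also: raw ratio to IFN-gamma control signal so 100% means no change and 0% no light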
FLuc inh counter: inhibits firefly luciferase, flagging false hits in luciferase inhibition screens | inhibition, % at 10 µM | P08659 | AID 1006 | hit rate 1.5% among 200,000 | ATPLite firefly luciferase biochemical luminescence, 10 min;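 active = inhibition above about 50% when tested at 10 µM, limit read from the data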
Numbers without * were called inactive; / = not tested or not shown; ! = not active in a repeat. An excerpt weighted towards active compounds, which were near 4.3% of everything screened.

SMILES	FLuc stim CS	NF-kB expr up	APP 5'UTR act	STAT1 activator	FLuc inh counter
CC(C)(C)OC(=O)N/N=C/c1ccc(Br)cc1	0.9	4.5*	129	149*	10
Cc1ccc(-c2ccnc(-c3ccc(O)cc3)n2)cc1	1	1.5	44	142*	0
Cc1ccnc(N/N=C/c2ccccc2)n1	0.5	2.5	83	145*	51*
CCOC(=O)N1CCN(C(=S)Nc2cc(S(=O)(=O)N3CCOCC3)ccc2Cl)CC1	1.1	1.2	-4	91	-6
CCNC(=O)CSc1nnc(-c2cccs2)o1	1.1	1.3	-2	105	-9
O=C(Nc1ccccc1)N1CCC(C(=O)N2CCN(c3ccccc3F)CC2)CC1	1.1	1.1	-11	84	-5
Cc1ccc(Nc2nnc(SCc3cc(=O)n4ccsc4n3)s2)c(C)c1	1.1	0.88	-4	94	-7
COc1ccccc1-c1nc(-c2ccc(Br)cc2)no1	0.8	4.7*	162*	135*	15
Cc1ccc(NC(=S)NCCc2ccccc2)nc1	1.1	1.8	29	136*	-6
Cc1ccc(N(CCC#N)C(=O)CN2C(=O)NC(Cc3ccccc3)C2=O)cc1 (stereo unspecified)	1	1.1	-8	102	-5
Cc1ccc2nc(NC(=O)CCCC(=O)O)sc2c1	0.3	0.28	-60	51	66*
Cc1cc(N/N=C/c2ccccc2Br)nc2ccccc12	1	1.7	22	102	0
CCN1CCN(c2cc(C)c3cc(NC(=S)N4CCCC(C)C4)ccc3n2)CC1 (stereo unspecified)	1.1	0.37	27	94	-6
NNC(=O)c1cc2cc3ccccc3nc2s1	0.8	1.6	4	136*	22
O=[N+]([O-])c1cc(/C=N/O)ccc1N1CCCC1	1	1.1	16	110	4
Cc1cc(C2=NNC(=NC3CC3)SC2)c(C)n1-c1c(C)n(C)n(-c2ccccc2)c1=O	1	1.2	-16	97	-4
CCOC(=O)c1nc(NNC(C)=O)sc1C	1	1.1	13	99	-5
CC(=O)NS(=O)(=O)c1ccc(N=c2ssc3c2-c2ccc(C)cc2NC3(C)C)cc1	1	1.6	-4	134*	-3
CCCn1c(C)cc(C(=O)COC(=O)CN=C2NS(=O)(=O)c3ccccc32)c1C	0.8	1	6	96	16
O=C(/C=C/Nc1ccc(F)c(F)c1)c1ccc(Br)cc1	0.8	8.1*	163*	141*	17
COc1ccc(-n2nc(C(=O)NCC(=O)NCc3ccc(F)cc3)c3ccccc3c2=O)c(OC)c1	1.1	0.91	27	100	-6
O=C(COc1cccc2ccccc12)NNC(=O)c1cccs1	1	1.1	-9	99	-4
Cc1ccc(NC(=O)CCCc2ccccc2)nc1	1	1.2	73	138*	4
Cc1ccc(-n2c(Cl)c(Cl)nc(Cl)c2=O)cc1	1	0.35	-97	115	-3
Cc1ccc(/C(N)=N/OC(=O)CSc2ccccc2)cc1	0.9	3.1	180*	130*	11
SMILES	FLuc stim CS	NF-kB expr up	APP 5'UTR act	STAT1 activator	FLuc inh counter
Cc1ccc(C(=O)/C=C/Nc2ccc3c(c2)OCO3)cc1	0.2	6*	95	132*	80*
O=C(CSc1nnc2ccccn12)Nc1cccc(-c2nc3ccccc3s2)c1	0.9	1.3	137*	136*	7
Clc1ccc(SCc2nc3ccccc3[nH]2)cc1	0.8	1.6	36	111	19
Cc1cc(/C=N\NC(=O)COc2cccc3cccnc23)c(C)n1-c1ccccc1	0.3	0.59	-6	99	71*
CC(=O)c1sc(N/N=C\c2ccccc2O)nc1C	0.3	5.9*	131	101	68*
Cc1ccc(-c2nc(CN(C)Cc3ccc4nccnc4c3)c(C)o2)s1	1.1	1	18	97	-9
CCOc1ccc(C(=O)/C=C/c2cn(CN3CCN(C)CC3)c3ccccc23)cc1	0.9	3.4*	21	111	7
CCc1nnc(NC(=O)c2cc3c(s2)CCCCC3)s1	/	/	32	120	/
CC(=O)CSc1nc2cc3c(cc2cc1C#N)OCCO3	0.7	5.7*	101	86	30
COc1ccc(CCN(Cc2nc3ccccc3c(=O)[nH]2)C(=O)C2CC2)cc1	1.1	1.1	0	102	-8
Cc1ccccc1C(=O)Nc1ccccn1	1.1	1	-9	103	-6
O=C(Nc1nccs1)c1ccc2c(=O)n3c(nc2c1)CCCCC3	0.6	1.2	66	132*	37
Clc1nnc(NN=C2CCCC2)c2ccccc12	1	1.1	25	108	2
COc1ccc(/C=N/OC(=O)Nc2ccccc2OC)cc1	0.2	6.3*	92	107	84*
c1ccc(-c2csc(-c3cccnc3)n2)cc1	0.9	2	13	132*	8
c1ccc(-c2ccc(-c3ccccn3)nn2)nc1	0.4	2.2	107	114	60*
CCN1C/C(=C/c2ccc(N3CCOCC3)cc2)C(=O)/C(=C/c2ccc(N3CCOCC3)cc2)C1	1	5.3*	-7	103	-3
CN(C)S(=O)(=O)c1ccc(-c2cn3ccccc3n2)cc1	0.3	2.6	72	111	74*
CC(C)c1ccc(-c2cc(C(=O)N3N=C(C(F)F)CC3(O)C(F)F)c3ccccc3n2)cc1 (stereo unspecified)	0.4	1	41	113	65*
CC1CCCCC1NC(=O)/C=C/c1nc2ccccc2s1 (stereo unspecified)	0.8	2	-16	117	20
CCOC(=O)c1sc(=NC(=O)c2ccc(Cl)s2)n(C)c1C	0.6	1.5	146*	151*	39
CCOC(=O)c1nc(NCCc2ccccc2)sc1C	1	2.4	15	132*	0
COc1ccc(C2=NN(CN3C(=O)C(=O)c4ccccc43)C(c3ccc(OC)cc3)C2)cc1 (stereo unspecified)	1	1.7	59	113	-2
Cc1ccc(S(=O)(=O)NCCC2(C(C)C)CCOC(C)(C)C2)cc1 (stereo unspecified)	1.1	1	2	96	-9
NS(=O)(=O)c1ccc(CCNC(=O)CSc2nc3ccccc3c(=O)n2CCC(=O)N2CCCCC2)cc1	0.5	2.4	2	96	53*
COC(=O)Cc1csc(Nc2ccc(Cl)cc2)n1	1	1.6	10	98	2
NC(=O)c1ccccc1N/C=C/C(=O)c1cccs1	0.2	5.4*	/	138*	85*
O=C(/C=C\Nc1ccc(Cl)cn1)c1ccc(Br)cc1	1	1.6	123	134*	-2
CCC(=O)N1CCN(c2ccc(NC(=O)c3cc4ccccc4o3)cc2Cl)CC1	1	0.35	-14	92	-4
O=[N+]([O-])c1cc(/C=N/Nc2nc3ccccc3[nH]2)c(O)cc1O	0.8	2.1	-50	116	20
